# In ChEMBL document CHEMBL1137537, “Novel oxotremorine-related heterocyclic derivatives: Synthesis and in vitro pharmacology at the muscarinic receptor subtypes” (Bioorg Med Chem, 2007):
# Key:
# Oryctolagus cuniculus = species on record: Oryctolagus cuniculus; assay: Intrinsic activity at muscarinic M1 receptor in electrically stimulated New Zealand rabbit vas deferens relative to McN-A-343; type: tissue-based
# Method in brief: (§1)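 Intrinsic activity as ratio of compound's maximal response to that of reference full agonist (McN-A-343 for vas deferens, bethanechol for atrium and ileum), from cumulative concentration–response curves; mean of 6-8 experiments.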
# [1] = molecular target: T1, Muscarinic acetylcholine receptor M1 (Homo sapiens, UniProt P11229); assay: biochemical; type: cell-based, CHO
# T1 sequence (P11229 whole entry): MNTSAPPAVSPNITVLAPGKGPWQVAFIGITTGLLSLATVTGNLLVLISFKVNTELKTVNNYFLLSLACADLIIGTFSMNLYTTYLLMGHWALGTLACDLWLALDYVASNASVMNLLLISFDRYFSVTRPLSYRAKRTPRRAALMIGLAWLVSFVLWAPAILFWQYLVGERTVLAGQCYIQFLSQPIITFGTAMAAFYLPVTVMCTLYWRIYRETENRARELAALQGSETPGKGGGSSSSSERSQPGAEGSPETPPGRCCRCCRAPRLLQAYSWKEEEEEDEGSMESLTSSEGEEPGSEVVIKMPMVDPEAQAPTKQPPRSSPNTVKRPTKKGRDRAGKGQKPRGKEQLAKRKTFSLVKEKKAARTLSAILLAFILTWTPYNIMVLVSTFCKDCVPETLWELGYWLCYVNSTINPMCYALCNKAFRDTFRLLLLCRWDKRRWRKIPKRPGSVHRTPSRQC
# [2] = molecular target: T2, Muscarinic acetylcholine receptor M2 (Homo sapiens, UniProt P08172); assay: Displacement of [3H]QNB from human muscarinic M2 receptor expressed in CHO cells; type: cell-based
# T2 sequence (P08172 whole entry): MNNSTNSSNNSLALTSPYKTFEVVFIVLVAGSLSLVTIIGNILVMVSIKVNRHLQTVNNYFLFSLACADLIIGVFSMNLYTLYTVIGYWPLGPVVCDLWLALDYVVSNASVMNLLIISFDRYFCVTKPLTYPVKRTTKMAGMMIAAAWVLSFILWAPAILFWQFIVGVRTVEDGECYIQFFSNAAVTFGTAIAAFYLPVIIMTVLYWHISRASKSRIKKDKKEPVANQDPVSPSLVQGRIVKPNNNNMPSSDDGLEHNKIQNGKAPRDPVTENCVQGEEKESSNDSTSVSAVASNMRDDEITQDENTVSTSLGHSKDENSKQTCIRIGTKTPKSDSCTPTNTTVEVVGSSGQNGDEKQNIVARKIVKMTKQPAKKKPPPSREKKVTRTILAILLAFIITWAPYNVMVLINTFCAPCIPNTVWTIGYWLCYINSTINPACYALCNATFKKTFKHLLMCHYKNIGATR
# Method in brief: (§2)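 Membranes (10-50 µg protein) from stable CHO lines expressing human m2-m5, competed against 180 pM [3H]QNB in 50 mM Tris-HCl pH 7.4 with 1% DMSO; 120 min at 25 °C to equilibrium; nonspecific binding with 0.5 µM atropine; GF-C filtration, scintillation counting; IC50 by logistic fit, Ki via Cheng–Prusoff using saturation-derived KD (5–2500 pM [3H]QNB).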
# [3] = molecular target: Muscarinic acetylcholine receptor M3 (Homo sapiens, UniProt P20309); assay: Displacement of [3H]QNB from human muscarinic M3 receptor expressed in CHO cells; type: cell-based
# Sequence of Muscarinic acetylcholine receptor M3 (P20309 whole entry): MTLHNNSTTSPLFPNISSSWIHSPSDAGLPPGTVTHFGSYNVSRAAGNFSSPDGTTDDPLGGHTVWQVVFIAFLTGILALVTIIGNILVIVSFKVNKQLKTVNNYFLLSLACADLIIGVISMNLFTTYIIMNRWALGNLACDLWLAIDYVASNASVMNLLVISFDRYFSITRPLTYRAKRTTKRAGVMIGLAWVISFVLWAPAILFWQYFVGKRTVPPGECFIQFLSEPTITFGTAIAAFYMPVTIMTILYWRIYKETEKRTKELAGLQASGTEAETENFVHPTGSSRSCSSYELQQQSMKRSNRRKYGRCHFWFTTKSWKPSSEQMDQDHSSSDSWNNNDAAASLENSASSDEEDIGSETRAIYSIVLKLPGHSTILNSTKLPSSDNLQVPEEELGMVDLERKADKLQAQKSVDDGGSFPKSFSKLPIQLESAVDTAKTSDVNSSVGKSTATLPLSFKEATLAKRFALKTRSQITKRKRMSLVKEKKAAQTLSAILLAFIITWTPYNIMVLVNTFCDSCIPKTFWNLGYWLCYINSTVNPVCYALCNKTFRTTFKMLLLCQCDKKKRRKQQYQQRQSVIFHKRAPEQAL
# [4] = molecular target: T3, Muscarinic acetylcholine receptor M4 (Homo sapiens, UniProt P08173); assay: Displacement of [3H]QNB from human muscarinic M4 receptor expressed in CHO cells; type: cell-based; method in brief: as §2
# T3 sequence (P08173 whole entry): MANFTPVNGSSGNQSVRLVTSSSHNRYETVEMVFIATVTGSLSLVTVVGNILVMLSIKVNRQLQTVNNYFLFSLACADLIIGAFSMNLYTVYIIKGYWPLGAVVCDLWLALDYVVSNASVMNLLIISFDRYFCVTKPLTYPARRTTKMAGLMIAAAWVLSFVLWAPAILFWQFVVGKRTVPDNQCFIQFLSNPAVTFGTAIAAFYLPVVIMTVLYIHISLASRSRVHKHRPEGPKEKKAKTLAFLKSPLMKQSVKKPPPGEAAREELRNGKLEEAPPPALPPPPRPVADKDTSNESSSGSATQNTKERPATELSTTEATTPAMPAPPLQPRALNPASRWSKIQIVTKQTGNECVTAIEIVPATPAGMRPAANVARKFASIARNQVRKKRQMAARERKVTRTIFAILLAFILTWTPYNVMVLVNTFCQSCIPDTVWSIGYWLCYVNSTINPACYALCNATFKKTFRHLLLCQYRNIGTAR
# [5] = molecular target: T4, Muscarinic acetylcholine receptor M5 (Homo sapiens, UniProt P08912); assay: Displacement of [3H]QNB from human muscarinic M5 receptor expressed in CHO cells; type: cell-based
# T4 sequence (P08912 whole entry): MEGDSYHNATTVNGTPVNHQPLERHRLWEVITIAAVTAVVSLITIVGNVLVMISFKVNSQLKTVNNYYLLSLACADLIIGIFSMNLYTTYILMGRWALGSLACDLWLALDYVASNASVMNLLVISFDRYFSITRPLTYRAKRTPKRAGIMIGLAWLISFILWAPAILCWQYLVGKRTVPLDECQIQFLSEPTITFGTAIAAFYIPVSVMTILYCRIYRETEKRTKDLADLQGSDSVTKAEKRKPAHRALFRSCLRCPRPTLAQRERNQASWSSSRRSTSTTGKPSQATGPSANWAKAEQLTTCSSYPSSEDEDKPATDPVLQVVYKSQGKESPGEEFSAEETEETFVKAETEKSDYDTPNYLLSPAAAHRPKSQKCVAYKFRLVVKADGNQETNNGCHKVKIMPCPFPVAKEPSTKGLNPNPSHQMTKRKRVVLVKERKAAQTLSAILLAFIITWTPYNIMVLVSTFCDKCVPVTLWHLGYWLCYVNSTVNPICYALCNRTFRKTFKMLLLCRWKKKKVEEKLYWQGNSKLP
# Cavia porcellus = species on record: Cavia porcellus; assay: Intrinsic activity at muscarinic M2 receptor in electrically stimulated guinea-pig left atrium relative to benthanechol; type: tissue-based; details: Cardiac atrium; method in brief: as §1
# [6] = molecular target: Muscarinic acetylcholine receptor M3 (Cavia porcellus) (UniProt Q8VH26); assay: Intrinsic activity at muscarinic M3 receptor in guinea-pig ileum relative to benthanechol; type: tissue-based; method in brief: as §1
# Sequence of Muscarinic acetylcholine receptor M3 (Cavia porcellus) (Q8VH26 1-587): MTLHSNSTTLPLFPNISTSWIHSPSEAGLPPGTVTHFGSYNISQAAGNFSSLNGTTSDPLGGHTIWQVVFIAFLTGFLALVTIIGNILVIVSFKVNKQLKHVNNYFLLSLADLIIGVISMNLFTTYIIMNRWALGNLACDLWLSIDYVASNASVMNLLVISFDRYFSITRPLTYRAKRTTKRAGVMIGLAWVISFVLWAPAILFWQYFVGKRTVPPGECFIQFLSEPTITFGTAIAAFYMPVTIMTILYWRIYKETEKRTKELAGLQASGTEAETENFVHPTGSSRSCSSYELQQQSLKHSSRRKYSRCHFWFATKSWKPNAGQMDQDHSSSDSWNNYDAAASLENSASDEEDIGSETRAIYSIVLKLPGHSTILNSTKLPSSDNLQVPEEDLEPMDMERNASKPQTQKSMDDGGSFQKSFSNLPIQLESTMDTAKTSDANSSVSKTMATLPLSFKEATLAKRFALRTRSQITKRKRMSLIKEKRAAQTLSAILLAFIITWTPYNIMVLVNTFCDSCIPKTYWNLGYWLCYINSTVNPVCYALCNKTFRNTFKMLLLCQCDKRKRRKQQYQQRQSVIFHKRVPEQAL
# [7] = Antagonist activity at muscarinic M1 receptor in electrically stimulated New Zealand rabbit vas deferens; type: functional, Oryctolagus cuniculus
# Method in brief: (§3)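 Antagonist mode: after 30 min incubation with test compound (10 nM–100 µM), concentration–response curve to full agonist (bethanechol or McN-A-343) repeated; pKB as molar concentration giving twofold EC50 shift, Furchgott's method; mean of 6-8 experiments.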
# [8] = Antagonist activity at muscarinic M2 receptor in electrically stimulated guinea-pig left atrium; type: functional, Cavia porcellus, Cardiac atrium; method in brief: as §3
# [9] = molecular target: Muscarinic acetylcholine receptor M3 (Cavia porcellus) (UniProt Q8VH26); assay: Antagonist activity at muscarinic M3 receptor in guinea-pig ileum; type: functional, tissue-based; method in brief: as §3
smiles,measurement,setting,value
O=C(O)C(=O)O.O=C1CCON1CC#CCN1CCCCC1,Intrinsic activity,Oryctolagus cuniculus,0
same,Ki,[1],819 nM
same,Ki,[2],40 nM
same,Ki,[3],537 nM
same,Ki,[4],792 nM
same,Ki,[5],544 nM
same,Intrinsic activity,Cavia porcellus,0.2
same,Intrinsic activity,[6],0
same,pKb,[7],6.45
same,pKb,[8],5.94
same,pKb,[9],5.55
